Data reported in ChEMBL document CHEMBL1144183, “Synthesis and biological affinity of new imidazo- and indol-arylpiperazine derivatives: further validation of a pharmacophore model for alpha(1)-adrenoceptor antagonists” (Bioorg Med Chem Lett, 2008).

Assays:
[1] = biological target: T1, 5-hydroxytryptamine receptor 1A (Rattus norvegicus, UniProt P19327); experiment: Displacement of [3H]8-OH-DPAT from 5HT1A receptor in rat cortex membrane; type: cell membranes
T1 sequence (P19327 whole entry): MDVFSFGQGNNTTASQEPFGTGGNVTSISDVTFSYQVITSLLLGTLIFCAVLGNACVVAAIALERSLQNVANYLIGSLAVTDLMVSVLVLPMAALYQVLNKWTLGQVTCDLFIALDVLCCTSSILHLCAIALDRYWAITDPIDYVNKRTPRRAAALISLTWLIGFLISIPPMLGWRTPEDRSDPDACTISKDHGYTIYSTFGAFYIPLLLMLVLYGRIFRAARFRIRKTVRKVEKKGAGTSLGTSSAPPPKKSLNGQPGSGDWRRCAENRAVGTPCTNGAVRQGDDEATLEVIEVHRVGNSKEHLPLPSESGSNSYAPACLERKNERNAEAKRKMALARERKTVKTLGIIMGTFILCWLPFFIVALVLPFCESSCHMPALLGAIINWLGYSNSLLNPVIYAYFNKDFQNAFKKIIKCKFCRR
How it was run: (§1)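 Competitive radioligand binding on rat cerebral cortex membranes. IC50 was converted to Ki by Cheng–Prusoff, Ki = IC50/(1+[L]/Kd). Ki is the mean of three separate experiments, each run in triplicate.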

Rattus norvegicus [2] = species: Rattus norvegicus; experiment: Ratio of Ki for alpha2 adrenoceptor in rat cortex membrane to Ki for alpha1 adrenoceptor in rat cortex membrane; type: cell membranes
[3] = Displacement of [3H]prazosin from alpha1 adrenoceptor in rat cortex membrane; type: cell membranes; how it was run: as §1
[4] = biological target: T2, Sodium-dependent serotonin transporter (Homo sapiens, UniProt P31645); type: cell membranes
Target sequence in this assay (P31645 whole entry): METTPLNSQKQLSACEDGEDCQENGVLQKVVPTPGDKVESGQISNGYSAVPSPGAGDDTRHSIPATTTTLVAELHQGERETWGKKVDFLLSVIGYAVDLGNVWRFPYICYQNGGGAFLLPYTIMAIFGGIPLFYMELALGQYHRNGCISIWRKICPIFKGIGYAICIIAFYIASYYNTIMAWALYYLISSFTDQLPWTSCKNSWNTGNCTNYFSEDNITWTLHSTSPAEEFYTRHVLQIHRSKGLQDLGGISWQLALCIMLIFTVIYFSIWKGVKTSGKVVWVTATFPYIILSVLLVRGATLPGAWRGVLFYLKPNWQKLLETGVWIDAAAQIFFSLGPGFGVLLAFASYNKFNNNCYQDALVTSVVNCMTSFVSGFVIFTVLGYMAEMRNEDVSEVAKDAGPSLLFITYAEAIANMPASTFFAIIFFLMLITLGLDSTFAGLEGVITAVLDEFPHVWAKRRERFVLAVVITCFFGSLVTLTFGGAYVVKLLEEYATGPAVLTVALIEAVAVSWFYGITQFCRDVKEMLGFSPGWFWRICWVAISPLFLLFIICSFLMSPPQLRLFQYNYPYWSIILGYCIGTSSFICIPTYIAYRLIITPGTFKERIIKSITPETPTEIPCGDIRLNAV

[5] = biological target: T2, Sodium-dependent serotonin transporter; experiment: Displacement of [3H]paroxetine from SERT in human platelet membrane at 10 uM; type: cell membranes
How it was run: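 Compounds were tested at 10 µM, with percent displacement recorded. Where obtainable, Ki was derived from IC50 by Cheng–Prusoff. Assays were run in triplicate.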
Target sequence in this assay (P31645 whole entry, looked up): as the sequence (P31645 whole entry) above

[6] = Displacement of [3H]rauwolscine from alpha2 adrenoceptor in rat cortex membrane; type: cell membranes; how it was run: as §1
Rattus norvegicus [7] = species: Rattus norvegicus; experiment: Ratio of Ki for 5HT1A receptor in rat cortex membrane to Ki for alpha1 adrenoceptor in rat cortex membrane; type: cell membranes
[8] = biological target: 5-hydroxytryptamine receptor 2A (Homo sapiens, UniProt P28223); experiment: Displacement of [3H]ketanserine from 5HT2A receptor
Chain of 5-hydroxytryptamine receptor 2A (P28223 whole entry): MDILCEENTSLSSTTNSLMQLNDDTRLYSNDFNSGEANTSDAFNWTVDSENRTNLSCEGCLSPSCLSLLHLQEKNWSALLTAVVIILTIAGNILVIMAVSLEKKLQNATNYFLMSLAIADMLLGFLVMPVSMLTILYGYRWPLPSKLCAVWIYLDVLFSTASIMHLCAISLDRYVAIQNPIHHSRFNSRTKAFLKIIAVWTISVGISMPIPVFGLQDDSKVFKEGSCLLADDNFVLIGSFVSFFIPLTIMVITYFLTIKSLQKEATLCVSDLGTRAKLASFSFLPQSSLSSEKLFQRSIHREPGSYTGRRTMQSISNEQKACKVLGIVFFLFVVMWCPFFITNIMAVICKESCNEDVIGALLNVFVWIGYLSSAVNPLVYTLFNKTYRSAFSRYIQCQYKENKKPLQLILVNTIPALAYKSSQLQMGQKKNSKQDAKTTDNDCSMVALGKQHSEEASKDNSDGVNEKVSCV

Structure (SMILES) | Ki [1] | Ratio Ki (Rattus norvegicus [2]) | Ki [3] | Ki [4] | Activity [5] | Ki [6] | Ratio Ki (Rattus norvegicus [7]) | Ki [8]
CCOc1ccccc1N1CCN(C(=O)CCCn2nc(-n3ccnc3)ccc2=O)CC1 | 2250 nM | 3.57 | 492 nM | > 10000 nM | 11% | 1760 nM | 4.57 | 
COc1ccccc1N1CCN(C(=O)CCCn2nc(-n3ccnc3)ccc2=O)CC1 | 318 nM | 0.86 | 2190 nM | > 10000 nM | 3% | 1900 nM | 0.14 | 
CCOc1ccccc1N1CCN(CCNC(=O)Cn2nc(-n3ccnc3)ccc2=O)CC1 | 1150 nM | 13.4 | 234 nM | 5980 nM |  | 3140 nM | 4.9 | 
CC(C)Oc1ccccc1N1CCN(C(=O)CCCn2nc(-n3ccnc3)ccc2=O)CC1 | 1560 nM | 1.49 | 897 nM | > 10000 nM | 2% | 1340 nM | 1.73 | 
O=c1ccc(-n2ccnc2)nn1CCCCN1CCN(c2ncccn2)CC1 | 890 nM | 2.2 | 710 nM | > 10000 nM | 5% | 1550 nM | 1.25 | 
O=c1ccc(-n2ccc3ccccc32)nn1CCCCN1CCN(c2cccc(C(F)(F)F)c2)CC1 | 62 nM | 7.7 | 60 nM | 109 nM |  | 462 nM | 1.03 | 83 nM
COC(=O)[C@H]1[C@H]2C[C@H]3c4[nH]c5ccccc5c4CCN3C[C@H]2CC[C@@H]1O [RAUWOLSCINE] |  |  |  |  |  | 4 nM |  | 
CC(C)Oc1ccccc1N1CCN(CCNC(=O)Cn2nc(-n3ccnc3)ccc2=O)CC1 | 1910 nM | 8.89 | 220 nM | > 10000 nM |  | 1960 nM | 8.7 | 
O=c1ccc(-n2ccnc2)nn1CCCCN1CCN(c2cccc(C(F)(F)F)c2)CC1 | 13 nM | 5.6 | 118 nM | 230 nM |  | 656 nM |  | 166 nM
O=c1ccc(-n2ccnc2)nn1CCCCN1CCN(c2ccc3c(c2)OCCO3)CC1 | 937 nM | 3.9 | 251 nM | > 10000 nM | 26% | 996 nM | 3.73 | 
COc1ccccc1N1CCN(CCNC(=O)Cn2nc(-n3ccnc3)ccc2=O)CC1 | 2070 nM | 4.3 | 688 nM | 3460 nM |  | 2970 nM | 3 | 

Next, values leading:

Ki [1] | Ratio Ki (Rattus norvegicus [2]) | Ki [3] | Ki [4] | Activity [5] | Ki [6] | Ratio Ki (Rattus norvegicus [7]) | Ki [8] | Structure (SMILES)
 |  | 0.24 nM |  |  |  |  |  | COc1cc2nc(N3CCN(C(=O)c4ccco4)CC3)nc(N)c2cc1OC [PRAZOSIN]
210 nM | 38.1 | 19 nM | > 10000 nM | 25% | 725 nM | 11.1 |  | O=c1ccc(-n2ccc3ccccc32)nn1CCCCN1CCN(c2ncccn2)CC1
22.8 nM | 12 | 1.7 nM | 1040 nM |  | 20.1 nM | 13.6 |  | CC(C)Oc1ccccc1N1CCN(CCCCn2nc(-n3ccc4ccccc43)ccc2=O)CC1
627 nM | 34 | 14 nM | 177 nM |  | 476 nM | 44.8 |  | O=c1ccc(-n2ccc3ccccc32)nn1CCCCN1CCN(c2ccc3c(c2)OCCO3)CC1
14 nM | 163 | 0.8 nM | > 10000 nM | 15% | 147 nM | 15.5 |  | CCOc1ccccc1N1CCN(CCCCn2nc(-n3ccnc3)ccc2=O)CC1
6.8 nM | 110 | 0.4 nM | > 10000 nM | 10% | 44 nM | 17 |  | CC(C)Oc1ccccc1N1CCN(CCCCn2nc(-n3ccnc3)ccc2=O)CC1
27.7 nM | 62.6 | 1.1 nM | 639 nM |  | 70.1 nM | 24.7 |  | CCOc1ccccc1N1CCN(CCCCn2nc(-n3ccc4ccccc43)ccc2=O)CC1
